Measurements reported in ChEMBL document CHEMBL4014301, “Design, synthesis and evaluation of 4-substituted anthra[2,1-c][1,2,5]thiadiazole-6,11-dione derivatives as novel non-camptothecin topoisomerase I inhibitors” (Bioorg Med Chem Lett, 2017).
≈ marks a conversion by molar mass, not a printed value. Calls of active or inactive are those of the source. No cut-off for these calls is given here.

Tests used:
[1] = target: T1, DNA topoisomerase 1 (Homo sapiens) (UniProt P11387); test: Inhibition of DNA topoisomerase-1 (unknown origin) mediated DNA relaxation assessed as DNA intercalation at 1 ug/ml using supercoiled pBR322 plasmid DNA as substrate after 60 mins by ethidium bromide staining based agarose gel electrophoresis
T1 sequence (whole entry): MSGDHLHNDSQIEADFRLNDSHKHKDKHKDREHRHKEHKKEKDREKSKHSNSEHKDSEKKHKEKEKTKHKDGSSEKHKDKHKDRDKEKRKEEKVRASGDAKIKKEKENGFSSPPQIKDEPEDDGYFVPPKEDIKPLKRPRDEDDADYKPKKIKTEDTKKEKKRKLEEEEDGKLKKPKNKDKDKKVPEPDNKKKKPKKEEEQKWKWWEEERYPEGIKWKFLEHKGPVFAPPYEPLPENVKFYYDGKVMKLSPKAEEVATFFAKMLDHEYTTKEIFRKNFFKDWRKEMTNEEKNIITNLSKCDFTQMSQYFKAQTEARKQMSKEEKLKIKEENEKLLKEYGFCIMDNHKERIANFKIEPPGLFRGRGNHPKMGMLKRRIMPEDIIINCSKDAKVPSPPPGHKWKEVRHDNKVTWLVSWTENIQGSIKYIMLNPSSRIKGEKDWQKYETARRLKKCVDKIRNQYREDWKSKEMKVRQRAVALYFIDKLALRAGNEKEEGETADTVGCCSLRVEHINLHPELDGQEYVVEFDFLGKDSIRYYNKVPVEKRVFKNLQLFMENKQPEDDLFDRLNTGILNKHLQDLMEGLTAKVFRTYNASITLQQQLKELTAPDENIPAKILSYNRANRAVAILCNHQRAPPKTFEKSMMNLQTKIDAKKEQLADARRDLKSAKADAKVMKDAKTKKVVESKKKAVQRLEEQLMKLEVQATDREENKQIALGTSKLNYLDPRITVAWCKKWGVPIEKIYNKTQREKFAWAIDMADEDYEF
In short: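 Top1 unwinding assay for DNA intercalation: supercoiled pBR322 plasmid treated with excess Top1 in presence of compounds (100 µM), with ethidium bromide (1 µg/mL) as intercalator control; compounds removed by phenol extraction after relaxation. Nicked, relaxed and supercoiled DNA forms resolved on gel.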

[2] = system: A549; test: Antiproliferative activity against human A549 cells after 72 hrs by MTT assay; assay type: functional, cell-based; settings: Homo sapiens, A549, 72 h
[3] = system: HCT-116; test: Antiproliferative activity against human HCT116 cells after 72 hrs by MTT assay; assay type: functional, cell-based; settings: Homo sapiens, HCT-116, 72 h
[4] = system: ZR-75-30; test: Antiproliferative activity against human ZR-7530 cells after 72 hrs by MTT assay; assay type: functional, cell-based; settings: Homo sapiens, ZR-75-30, 72 h
[5] = Solubility of the compound; assay type: physicochemical
[6] = target: T1, DNA topoisomerase 1 (Homo sapiens); test: Inhibition of DNA topoisomerase 1 (unknown origin) assessed as reduction in supercoiled pBR322 plasmid DNA relaxation at 100 uM after 15 mins by ethidium bromide staining based agarose gel electrophoresis
In short: (§1)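 Supercoiled pBR322 plasmid incubated with Top1, with or without compound at 1, 10 and 100 µM. Relaxation inhibition read from agarose gel bands.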

[7] = target: T1, DNA topoisomerase 1 (Homo sapiens); test: Inhibition of DNA topoisomerase-1 (unknown origin) mediated DNA relaxation assessed as DNA intercalation at 100 uM using supercoiled pBR322 plasmid DNA as substrate after 60 mins by ethidium bromide staining based agarose gel electrophoresis
In short: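 Unwinding assay with excess Top1 acting on supercoiled pBR322 in the presence of compound at 100 µM. Ethidium bromide at 1 µg/mL used as intercalator reference. Compound removed by phenol extraction after relaxation. Nicked, relaxed and supercoiled forms resolved on gel.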

[8] = system: HCT-116; test: Cell cycle arrest in human HCT116 cells assessed as accumulation at G2 phase at 5 uM after 12 hrs by propidium iodide staining-based flow cytometry (reference value: 19%); assay type: functional
[9] = system: HCT-116; test: Cell cycle arrest in human HCT116 cells assessed as accumulation at G2 phase at 5 uM after 36 hrs by propidium iodide staining-based flow cytometry (reference value: 21%); assay type: functional
[10] = target: T1, DNA topoisomerase 1 (Homo sapiens); test: Inhibition of DNA topoisomerase 1 (unknown origin) assessed as reduction in supercoiled pBR322 plasmid DNA relaxation after 15 mins by ethidium bromide staining based agarose gel electrophoresis; in short: as §1
[11] = target: T1, DNA topoisomerase 1 (Homo sapiens); test: Inhibition of DNA topoisomerase 1 (unknown origin) assessed as reduction in supercoiled pBR322 plasmid DNA relaxation at 1 uM after 15 mins by ethidium bromide staining based agarose gel electrophoresis; in short: as §1

Row | SMILES | inhibition [1] | IC50 [2] | IC50 [3] | IC50 [4] | solubility [5] | inhibition [6] | inhibition [7] | Activity [8] | Activity [9] | inhibition [10] | inhibition [11]
1 | CC[n+]1c(-c2ccccc2)c2cc(N)ccc2c2ccc(N)cc21 | Active | – | – | – | – | – | – | – | – | – | –
2 | Cc1ccc(S(=O)(=O)c2cc3c(c4nsnc24)C(=O)c2ccccc2C3=O)cc1 | – | 50 µM | 84 µM | 90 µM | 0.14 µg/mL (≈ 0.333 µM) | – | – | – | – | – | –
3 | CC(=O)N1CCN(c2cc3c(c4nsnc24)C(=O)c2ccccc2C3=O)CC1 | – | 17 µM | 0.52 µM | 0.42 µM | 7.98 µg/mL (≈ 20.3 µM) | Active | Active | 34% | 56% | Dose-dependent effect | Active
